Reference: ChEMBL document CHEMBL1649225, “Artemisone and artemiside control acute and reactivated toxoplasmosis in a murine model” (Antimicrob Agents Chemother, 2009)
Calls of active or inactive are those of the source. The calls are words filed in the database; no cut-off is given here.

Legend:
HFF = test: Cytotoxicity against HFF; type: cell-based; conditions: human
Toxoplasma gondii [1] = test: Antiparasitic activity against Toxoplasma gondii RH infected in human foreskin fibroblasts monolayer after 72 hrs by bacterial beta-galactosidase reporter gene assay; type: functional, organism-based
Outline: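 RH clone 2F expressing bacterial β-galactosidase, grown as tachyzoites in HFF monolayers in DMEM with 10% FBS. Compounds from DMSO stocks stored at −80°C in single-use aliquots. Tested at 0.010–1.0 μM for 72 h at 37°C. Medium then removed and β-galactosidase activity read at 570 nm.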

[2] = Partition coefficient, log P of the compound; type: physicochemical; conditions: octanol/water
Toxoplasma gondii [3] = test: Antiparasitic activity against Toxoplasma gondii PRU-Luc-GFP type 2 infected in CD1 mouse acute toxoplasmosis model assessed as mouse survival at 10 mg/kg, sc administered once daily for 8 days measured after 25 days post-infection; type: functional; conditions: PRU-Luc-GFP type 2, sc, route subcutaneous
Outline: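 Female CD1 outbred mice, 8–10 weeks old, infected i.p. with 10⁶ PRU-Luc-GFP type II tachyzoites in 0.2 ml PBS. Compounds given s.c. at 10 mg/kg daily for 8 days. Survival followed for 25 days; three experiments combined, n = 3 or 4 per group.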

Toxoplasma gondii [4] = test: (§1) Antiparasitic activity against Toxoplasma gondii PRU-Luc-GFP type 2 infected in CD1 mouse acute toxoplasmosis model assessed as decrease in parasite burden at 10 mg/kg, sc administered once daily for 8 days measured after 25 days post-infection by luciferase reporter gene based assay; type: functional, organism-based; parameters: dose 10 mg/kg
Outline: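 Female CD1 mice, 8–10 weeks old, infected i.p. with 10⁶ PRU-Luc-GFP tachyzoites. Dosed s.c. at 10 mg/kg daily for 8 days. Imaged every 2 days over 25 days under mild isoflurane anesthesia after i.p. firefly luciferin D at […]. Output in relative light units as a relative index of infection severity. Four repeats, n = 3 or 4 per group; one representative experiment shown.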

Toxoplasma gondii [5] = test: (§2) Antiparasitic activity against Toxoplasma gondii PRU-Luc-GFP type 2 infected in 400 mg/kg sulfadiazine-pretreated INFgamma-deficient C57BL/6 mouse reactivated toxoplasmosis model assessed as mouse survival at 10 mg/kg, sc at once daily for 8 days administered 2 days after sulfadiazine discontinuation; type: functional
Outline: (§3)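 Female IFN-γ−/− mice on C57BL/6 background, 8–10 weeks old, kept specific pathogen-free. Infected orally with 20 PRU-Luc-GFP tissue cysts taken from brains of chronically infected wild-type mice. Sulfadiazine in drinking water for 3 weeks from day 2. Compounds given s.c. at 10 mg/kg daily for 8 days, starting 2 days after sulfadiazine stopped. Survival monitored; three experiments combined, n = 3–5 per group.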

Toxoplasma gondii [6] = test: as §2, with “discontinuation measured on day 18 post infection after compound withdrawal” for “discontinuation”; type: functional, organism-based; outline: as §3
Toxoplasma gondii [7] = test: as §2, with “discontinuation measured on day 25 post infection after compound withdrawal” for “discontinuation”; type: functional, organism-based; outline: as §3
Toxoplasma gondii [8] = test: as §1, with “parasite-induced cyst formation in mouse brain” for “parasite burden”; type: functional, organism-based; parameters: dose 10 mg/kg
Outline: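 Female CD1 mice, 8–10 weeks old, infected i.p. with 10⁶ PRU-Luc-GFP tachyzoites and dosed s.c. at 10 mg/kg daily for 8 days. At 25 days post-infection, brains were homogenized in 1.0 ml PBS, pH 7.2. Cysts counted by bright-field or phase-contrast microscopy at ×40 in four 20-μl aliquots and total cysts per brain estimated. Three experiments combined, n = 2 per group.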

[9] = Partition coefficient, log P of the compound at pH 2; type: physicochemical; conditions: octanol/water

SMILES	Activity (HFF)	EC50 (Toxoplasma gondii [1])	EC90 (Toxoplasma gondii [1])	logP [2]	survival at 10 mg/kg (Toxoplasma gondii [3])	Activity (Toxoplasma gondii [4])	Survival (Toxoplasma gondii [5])	Activity (Toxoplasma gondii [6])	Activity (Toxoplasma gondii [7])	Activity (Toxoplasma gondii [8])	logP [9]
C[C@H]1[C@H](NS(N)(=O)=O)O[C@@H]2O[C@@]3(C)CC[C@H]4[C@H](C)CC[C@@H]1[C@@]24OO3	Non-toxic	158 nM	235 nM	3.36							
C[C@@H]1CC[C@H]2[C@@H](C)C(c3ccc(F)cc3)O[C@@H]3O[C@@]4(C)CC[C@@H]1[C@]32OO4 (some centres not stated)	Non-toxic	182 nM	271 nM	5.18							
C[C@H]1[C@H](N2CCN(Cc3ccccc3)CC2)O[C@@H]2O[C@@]3(C)CC[C@H]4[C@H](C)CC[C@@H]1[C@@]24OO3	Non-toxic	213 nM	339 nM	5.62							
C[C@H]1[C@H](N2CCN(c3ncccn3)CC2)O[C@@H]2O[C@@]3(C)CC[C@H]4[C@H](C)CC[C@@H]1[C@@]24OO3	Non-toxic	156 nM	263 nM	4.78							
C[C@H]1[C@H](N2CCS(=O)(=O)CC2)O[C@@H]2O[C@@]3(C)CC[C@H]4[C@H](C)CC[C@@H]1[C@@]24OO3 [ARTEMIFONE]	Non-toxic	120 nM	176 nM	2.49	50%	Active	60%	inactive	inactive		
C[C@H]1[C@H](N2CCSCC2)O[C@@H]2O[C@@]3(C)CC[C@H]4[C@H](C)CC[C@@H]1[C@@]24OO3 [ARTEMISIDE]	Non-toxic	108 nM	167 nM	4.97	60%	Active	80%	inactive	inactive	Active	
C[C@@H]1CC[C@H]2[C@@H](C)C(=O)O[C@@H]3O[C@@]4(C)CC[C@@H]1[C@]32OO4 [ARTEMISININ]				2.94		inactive				inactive	
C[C@H]1[C@H](OC(=O)CCC(=O)O)O[C@@H]2O[C@@]3(C)CC[C@H]4[C@H](C)CC[C@@H]1[C@@]24OO3 [ARTESUNATE]	Non-toxic	213 nM	368 nM								2.77
